# Columns and labels:
# [1] = target: T1, homomeric ASIC1a (Rattus norvegicus, UniProt P55926); test: Direct opening of ASIC1a channels by PcTx1; assay type: cell-based; conditions: 100 μM amiloride
# T1 sequence (P55926 1-526): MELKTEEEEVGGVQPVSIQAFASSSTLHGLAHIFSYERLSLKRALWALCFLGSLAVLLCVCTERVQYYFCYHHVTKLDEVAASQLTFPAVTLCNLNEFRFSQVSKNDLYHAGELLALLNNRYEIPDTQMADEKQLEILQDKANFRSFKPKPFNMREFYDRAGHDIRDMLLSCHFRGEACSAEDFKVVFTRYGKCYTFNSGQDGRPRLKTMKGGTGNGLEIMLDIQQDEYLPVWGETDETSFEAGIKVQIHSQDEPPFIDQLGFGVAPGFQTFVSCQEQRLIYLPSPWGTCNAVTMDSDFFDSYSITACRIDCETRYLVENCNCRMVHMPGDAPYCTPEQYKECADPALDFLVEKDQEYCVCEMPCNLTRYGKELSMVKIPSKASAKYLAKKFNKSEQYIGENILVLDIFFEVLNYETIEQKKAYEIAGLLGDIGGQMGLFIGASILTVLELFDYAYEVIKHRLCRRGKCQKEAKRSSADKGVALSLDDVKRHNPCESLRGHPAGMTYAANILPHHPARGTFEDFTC
# Summary of the method: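 Rat ASIC1a cRNA (0.01 ng) injected into stage V-VI Xenopus oocytes, kept 2-4 d in OR-2 (pH 7.3); whole-cell currents at -70 mV. The conditioning solution was switched from 1.8 to 0.1 mM Ca2+ (with 0.1 mM flufenamic acid) at pH 7.35, together with 100 nM test peptide toxin in 0.05% BSA. The transient inward current was tested with 100 µM amiloride.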
# [2] = tested on: ASIC3; conditions: ref Diochot et al., 2004, cited from earlier work
# [3] = tested on: ASIC1a; conditions: ref Diochot et al., 2004; cited from earlier work
Compound,"block of PcTx1-elicited currents by amiloride ([1]; 100 nM PcTx1 coapplied with pH 7.1, n = 3)","block of PcTx1-elicited currents by amiloride ([1]; 100 nM PcTx1 with 0.1 mM Ca2+ at pH 7.35, n = 4)",inhibition of ASIC3 ([2]; inhibition during steady state (at pH 7.4)),affinity of the interaction with ASIC3 [2],inhibition of ASIC1a [3]
N=C(N)NC(=O)c1nc(Cl)c(N)nc1N [amiloride],could be blocked,could be blocked,–,–,–
APETx2,–,–,inhibits,nanomolar affinity,does not inhibit

# Reference: publication PMC2266618 (The Journal of General Physiology, 2005)
